Experimental data: ChEMBL document CHEMBL2146480, “Discovery of Phenylaminopyridine Derivatives as Novel HIV-1 Non-nucleoside Reverse Transcriptase Inhibitors” (ACS Med Chem Lett, 2012); call rule not given here
Converted amounts (≈) assume the structure as drawn. One block for each molecule: values may come before it.

How the values were obtained:
[1] = Cytotoxicity against human CEM174 cells assessed as cell viability; format: cell-based
Summary of the method: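 Values are geometric means of two determinations, each within 25% of the mean.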

[2] = test system: Human immunodeficiency virus 1; test: Antiviral activity against wild type HIV1 LAI infected in human CEM174 cells assessed as inhibition of viral replication preincubated for 1 hr prior to viral infection measured after 5 days; format: functional, organism-based; conditions: Human immunodeficiency virus 1, LAI
[3] = Solubility of the compound in distilled water at pH 7.4; format: physicochemical
[4] = Solubility of the compound in distilled water at pH 2.1; format: physicochemical
[5] = target: Human immunodeficiency virus type 1 reverse transcriptase (Human immunodeficiency virus 1, UniProt Q72547); test: Inhibition of RNA-dependent DNA polymerase activity of wild type N-terminal His6x-tagged HIV 1 reverse transcriptase p66/p51 expressed in Escherichia coli (DE3) rosetta cells preincubated for 30 mins by SPA assay
[6] = target: Human immunodeficiency virus type 1 reverse transcriptase (Human immunodeficiency virus 1, UniProt Q72547, K103N); test: Inhibition of RNA-dependent DNA polymerase activity of N-terminal His6x-tagged HIV 1 reverse transcriptase K103N mutant expressed in Escherichia coli (DE3) rosetta cells preincubated for 30 mins by SPA assay
[7] = target: Human immunodeficiency virus type 1 reverse transcriptase (Human immunodeficiency virus 1, UniProt Q72547, Y181C); test: Inhibition of RNA-dependent DNA polymerase activity of N-terminal His6x-tagged HIV 1 reverse transcriptase Y181C mutant expressed in Escherichia coli (DE3) rosetta cells preincubated for 30 mins by SPA assay
[8] = Volume of distribution in rat at 0.94 mg/kg, iv and 9.44 mg/kg, po; format: ADME, organism-based; conditions: in vivo
Summary of the method: (§1)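 Rats given a single iv dose of 0.94 mg/kg and a single oral dose of 9.44 mg/kg. Both iv and po formulations were 1.0 mg/mL in 20% HP-β-CD. Vd, oral AUC, F, clearance and t1/2 were derived from plasma exposure.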

[9] = AUC in rat 9.44 mg/kg, po; format: ADME, organism-based; set-up: dose 9.44 mg/kg, route oral; conditions: plasma; summary of the method: as §1
[10] = Oral bioavailability in rat at 9.44 mg/kg; format: ADME, organism-based; conditions: in vivo; summary of the method: as §1
[11] = Clearance in rat at 0.94 mg/kg, iv and 9.44 mg/kg, po; format: ADME, organism-based; conditions: in vivo; summary of the method: as §1
[12] = Half life in rat at 0.94 mg/kg, iv and 9.44 mg/kg, po; format: ADME, organism-based; conditions: in vivo; summary of the method: as §1
[13] = Induction of CYP3A4 mRNA expression in human Fa2N-4 cells up to 10 uM after 24 hrs; format: ADME, cell-based; conditions: fa2n-4, 24 h
[14] = test system: Human immunodeficiency virus type 1 reverse transcriptase (Human immunodeficiency virus 1), Q72547 [UNDEFINED MUTATION]; test: Resistant ratio of IC50 for HIV 1 reverse transcriptase K103N mutant to IC50 for wild type HIV 1 reverse transcriptase
Summary of the method: (§2)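 Fold resistance is IC50 against the mutant RT divided by IC50 against wild-type RT. Both IC50s come from the RNA-dependent DNA polymerase inhibition assay, each taken as the geometric mean of two determinations.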

[15] = test system: Human immunodeficiency virus 1; test: Resistant ratio of IC50 for HIV 1 reverse transcriptase Y181C mutant to IC50 for wild type HIV 1 reverse transcriptase; summary of the method: as §2
[16] = target: Voltage-gated inwardly rectifying potassium channel KCNH2 (Homo sapiens, UniProt Q12809); test: Inhibition of recombinant human ERG channel IKr expressed in CHO cells by patch clamp assay
Sequence of Voltage-gated inwardly rectifying potassium channel KCNH2 (Q12809 whole entry): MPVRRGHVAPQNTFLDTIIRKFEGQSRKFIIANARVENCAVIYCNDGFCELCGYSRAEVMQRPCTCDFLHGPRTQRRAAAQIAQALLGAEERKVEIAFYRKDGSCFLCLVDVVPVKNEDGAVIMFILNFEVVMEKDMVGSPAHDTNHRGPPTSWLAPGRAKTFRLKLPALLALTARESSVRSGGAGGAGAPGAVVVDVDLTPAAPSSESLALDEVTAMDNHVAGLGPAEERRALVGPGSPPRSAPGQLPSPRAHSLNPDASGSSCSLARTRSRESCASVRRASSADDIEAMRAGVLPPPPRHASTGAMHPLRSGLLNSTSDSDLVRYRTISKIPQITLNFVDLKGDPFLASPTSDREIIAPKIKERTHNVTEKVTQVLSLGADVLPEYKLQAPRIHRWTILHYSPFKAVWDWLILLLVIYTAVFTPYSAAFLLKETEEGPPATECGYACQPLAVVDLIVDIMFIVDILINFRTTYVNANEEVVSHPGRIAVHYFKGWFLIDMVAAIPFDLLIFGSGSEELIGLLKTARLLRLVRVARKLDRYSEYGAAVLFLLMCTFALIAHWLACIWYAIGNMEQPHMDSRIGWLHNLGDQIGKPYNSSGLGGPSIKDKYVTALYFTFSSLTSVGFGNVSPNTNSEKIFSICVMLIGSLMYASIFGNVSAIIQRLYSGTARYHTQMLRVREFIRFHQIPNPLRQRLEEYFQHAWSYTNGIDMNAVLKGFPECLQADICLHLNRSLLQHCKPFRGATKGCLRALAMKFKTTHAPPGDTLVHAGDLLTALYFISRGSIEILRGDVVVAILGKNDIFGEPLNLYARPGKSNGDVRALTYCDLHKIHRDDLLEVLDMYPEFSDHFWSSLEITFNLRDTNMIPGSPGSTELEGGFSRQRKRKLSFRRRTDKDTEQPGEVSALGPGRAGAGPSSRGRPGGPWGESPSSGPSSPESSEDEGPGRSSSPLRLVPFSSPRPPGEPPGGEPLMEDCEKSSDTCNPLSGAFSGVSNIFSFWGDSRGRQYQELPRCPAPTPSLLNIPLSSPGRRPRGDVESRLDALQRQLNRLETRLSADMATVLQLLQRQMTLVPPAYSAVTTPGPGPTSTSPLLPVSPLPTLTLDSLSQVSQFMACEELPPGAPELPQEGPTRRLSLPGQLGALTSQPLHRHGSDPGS

[17] = Solubility of the compound in distilled water; format: physicochemical
Summary of the method: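 Solubility was measured on the HCl salt in distilled water.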

[18] = Half life in rat at 1.19 mg/kg, iv and 10.9 mg/kg, po; format: ADME, organism-based; conditions: in vivo
Summary of the method: (§3)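 The iv and po formulation was 1.0 mg/mL in 40% PEG. Vd, AUCpo, F, clearance and t1/2 were derived.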

[19] = Volume of distribution in rat at 1.19 mg/kg, iv and 10.9 mg/kg, po; format: ADME, organism-based; conditions: in vivo; summary of the method: as §3
[20] = AUC in rat at 10.9 mg/kg, po; format: ADME, organism-based; set-up: dose 10.9 mg/kg, route oral; conditions: plasma; summary of the method: as §3
[21] = Oral bioavailability in rat at 10.9 mg/kg; format: ADME, organism-based; conditions: in vivo; summary of the method: as §3
[22] = Clearance in rat at 1.19 mg/kg, iv and 10.9 mg/kg, po; format: ADME, organism-based; conditions: in vivo; summary of the method: as §3
[23] = Half life in rat at 1.10 mg/kg, iv and 10.7 mg/kg, po; format: ADME, organism-based; conditions: in vivo
Summary of the method: (§4)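 Both routes were formulated at 1.0 mg/mL in 50% PEG. Parameters reported are Vd, AUCpo, oral bioavailability, clearance and half-life.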

[24] = Volume of distribution in rat at 1.10 mg/kg, iv and 10.7 mg/kg, po; format: ADME, organism-based; conditions: in vivo, 1.1 mg/kg; summary of the method: as §4
[25] = AUC in rat at 10.7 mg/kg, po; format: ADME, organism-based; set-up: dose 10.7 mg/kg, route oral; conditions: plasma; summary of the method: as §4
[26] = Oral bioavailability in rat at 10.7 mg/kg; format: ADME, organism-based; conditions: in vivo; summary of the method: as §4
[27] = Clearance in rat at 1.10 mg/kg, iv and 10.7 mg/kg, po; format: ADME, organism-based; conditions: in vivo, 1.1 mg/kg; summary of the method: as §4

Compound: N#Cc1cc(Cl)cc(Oc2cc(OCc3n[nH]c4nc(N)ccc34)ccc2Cl)c1
- CC50 [1]: > 10000 nM

Compound: Cc1cc(C#N)ccc1-c1ccnc(NCc2n[nH]c3ncccc23)c1
- EC50 [2]: 1.1 nM
- CC50 [1]: > 10000 nM
- solubility [3]: 3.7 µM (≈ 1.26 µg/mL)
- solubility [4]: > 881 µM
- IC50 [5]: 1.2 nM
- IC50 [6]: 10 nM
- IC50 [7]: 5.6 nM

Compound: Cc1cc(C#N)ccc1-c1ccnc(NCc2n[nH]c(-c3ccccn3)c2Cl)c1
- EC50 [2]: 0.2 nM
- CC50 [1]: > 10000 nM
- solubility [3]: 1.1 µM (≈ 0.441 µg/mL)
- solubility [4]: 132 µM (≈ 52.9 µg/mL)
- IC50 [5]: 3 nM
- IC50 [6]: 16 nM
- IC50 [7]: 7.9 nM
- Vd [8]: 1.1 L/kg
- AUC [9]: 67 µM·h
- bioavailability [10]: 127%
- clearance [11]: 8.2 mL/min/kg
- half-life [12]: 2 h
- Activity [13]: Not Active

Compound: Cc1cccc(-c2cnnc(NCc3cc(-c4ccccc4)[nH]n3)n2)c1
- EC50 [2]: 2300 nM
- CC50 [1]: > 10000 nM

Compound: Cc1cc(C#N)ccc1-c1ccnc(NCc2cc(-c3ccccn3)[nH]n2)c1
- EC50 [2]: 3.6 nM
- CC50 [1]: > 10000 nM
- solubility [3]: 0.71 µM (≈ 0.26 µg/mL)
- solubility [4]: > 545 µM
- IC50 [5]: 10 nM
- IC50 [6]: 134 nM
- Ratio IC50 [14]: 13
- IC50 [7]: 84 nM
- Ratio IC50 [15]: 8.4
- IC50 [16]: 1100 nM

Compound: Cc1cc(C#N)ccc1-c1ccnc(NCc2n[nH]c3nc(N)ccc23)c1.Cl
- solubility [17]: > 4220 µM

Compound: Cc1cc(C#N)ccc1-c1ccnc(NCc2n[nH]c(-c3ccccn3)c2Cl)c1.Cl
- solubility [17]: 100 µM

Compound: Cc1ccnc2c1NC(=O)c1cccnc1N2C1CC1 [NEVIRAPINE]
- EC50 [2]: 150 nM
- CC50 [1]: > 10000 nM

Compound: Cc1cc(C#N)ccc1-c1ccnc(NCc2n[nH]c(-c3ccccc3)c2Cl)c1
- EC50 [2]: 6.8 nM
- CC50 [1]: > 10000 nM
- solubility [3]: 2.1 µM (≈ 0.84 µg/mL)
- solubility [4]: 45 µM (≈ 18 µg/mL)
- IC50 [5]: 5.1 nM
- IC50 [6]: 11 nM
- IC50 [7]: 6.3 nM
- half-life [18]: 3.1 h
- Vd [19]: 2.08 L/kg
- AUC [20]: 34 µM·h
- bioavailability [21]: 71%
- clearance [22]: 8.7 mL/min/kg

Compound: Cc1cc(C#N)ccc1-c1ccnc(NCc2n[nH]c3nc(N)ccc23)c1
- EC50 [2]: 1.9 nM
- CC50 [1]: > 10000 nM
- solubility [3]: 0.34 µM (≈ 0.121 µg/mL)
- solubility [4]: > 884 µM
- IC50 [5]: 5.9 nM
- IC50 [6]: 36 nM
- IC50 [7]: 16 nM
- half-life [23]: 2.5 h
- Vd [24]: 1.26 L/kg
- AUC [25]: 20 µM·h
- bioavailability [26]: 72%
- clearance [27]: 14 mL/min/kg

Compound: Cc1cc(C#N)ccc1-c1cnnc(NCc2cc(-c3ccccc3)[nH]n2)n1
- EC50 [2]: 1.7 nM
- CC50 [1]: > 10000 nM

Compound: Cc1cc(C#N)ccc1-c1ccnc(NCc2n[nH]c3nc(F)ccc23)c1
- EC50 [2]: 0.35 nM
- CC50 [1]: > 10000 nM
- solubility [3]: 1.8 µM (≈ 0.645 µg/mL)
- IC50 [5]: 1.9 nM
- IC50 [6]: 10 nM
- IC50 [7]: 7.7 nM

Compound: Cc1cc(C#N)ccc1-c1ccnc(NCc2cc(-c3ccccc3)[nH]n2)c1
- EC50 [2]: 0.8 nM
- CC50 [1]: > 10000 nM

Compound: Cc1cc(C#N)ccc1-c1cncc(NCc2cc(-c3ccccc3)[nH]n2)c1
- EC50 [2]: 16 nM
- CC50 [1]: > 10000 nM

More lines, main results first:

- EC50 [2]: 910 nM
Compound: Cc1ccccc1-c1cncc(NCc2cc(-c3ccccc3)[nH]n2)n1
- CC50 [1]: > 10000 nM

- EC50 [2]: > 10000 nM
Compound: Cc1ccc(-c2cnnc(NCc3cc(-c4ccccc4)[nH]n3)n2)cc1
- CC50 [1]: > 10000 nM

- EC50 [2]: 124 nM
Compound: Cc1ccccc1-c1cnnc(NCc2cc(-c3ccccc3)[nH]n2)n1
- CC50 [1]: > 10000 nM

- EC50 [2]: 366 nM
Compound: Cc1ccccc1-c1ccnc(NCc2cc(-c3ccccc3)[nH]n2)n1
- CC50 [1]: > 10000 nM

- EC50 [2]: > 10000 nM
Compound: Cc1ccccc1-c1cccc(NCc2cc(-c3ccccc3)[nH]n2)n1
- CC50 [1]: > 10000 nM

- EC50 [2]: 1200 nM
Compound: Cc1ccccc1-c1cncc(NCc2cc(-c3ccccc3)[nH]n2)c1
- CC50 [1]: > 10000 nM

- EC50 [2]: 265 nM
Compound: c1ccc(-c2cc(CNc3nncc(-c4cccc5ccccc45)n3)n[nH]2)cc1
- CC50 [1]: > 10000 nM

- EC50 [2]: 2200 nM
Compound: Cc1ccccc1-c1cccc(NCc2cc(-c3ccccc3)[nH]n2)c1
- CC50 [1]: > 10000 nM

- EC50 [2]: 4.3 nM
Compound: Cc1cc(C#N)ccc1-c1ccnc(NCc2cc(-c3ccccc3)[nH]n2)n1
- CC50 [1]: > 10000 nM

- EC50 [2]: 3.2 nM
Compound: Cc1cccc(C)c1-c1cnnc(NCc2cc(-c3ccccc3)[nH]n2)n1
- CC50 [1]: > 10000 nM

- EC50 [2]: 1290 nM
Compound: c1ccc(-c2cnnc(NCc3cc(-c4ccccc4)[nH]n3)n2)cc1
- CC50 [1]: > 10000 nM

- EC50 [2]: 149 nM
Compound: Cc1ccccc1-c1ccnc(NCc2cc(-c3ccccc3)[nH]n2)c1
- CC50 [1]: > 10000 nM
